# Reference: ChEMBL document CHEMBL3580660, “Synthesis and Biological Evaluation of Novel Olean-28,13β-lactams as Potential Antiprostate Cancer Agents” (J Med Chem, 2015)
# The source made the active and inactive calls. The rule behind the calls is not given here.
# Tests used:
# DU-145 [1] = assay: Antiproliferative activity against human DU145 cells at 2 uM after 72 hrs by CCK8 assay; format: functional
# Procedure, shortened: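 DU-145 screening at single concentration 2 μM for 72 h, proliferation by CCK-8 (cells 5 × 10^3/well in 10% FCS DMEM). Percent inhibition vs untreated, background-corrected; mean ± SD from three independent experiments.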
# [2] = Antiproliferative activity against human BxPC3 cells after 72 hrs by CCK8 assay; format: functional, cell-based; settings: BXPC-3, 72 h
# Procedure, shortened: (§1)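 CCK-8 assay: DU-145, H460, Bxpc-3, BEL-7404 and nontumor WPMY-1 cells seeded at 5 × 10^3 cells/well in 10% FCS DMEM overnight, then exposed in triplicate to 0.041−10 μM for 72 h. CCK-8 added for final 30 min, absorbance 450 nm; inhibition relative to medium-only controls after background subtraction; IC50 as concentration giving 50% inhibition.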
# [3] = Antiproliferative activity against human H460 cells after 72 hrs by CCK8 assay; format: functional, cell-based; settings: NCI-H460, 72 h; procedure, shortened: as §1
# [4] = Antiproliferative activity against human WPMY-1 cells after 72 hrs by CCK8 assay; format: functional, cell-based; settings: WPMY-1, 72 h; procedure, shortened: as §1
# [5] = Antiproliferative activity against human Bel7404 cells after 72 hrs by CCK8 assay; format: functional, cell-based; settings: BEL-7404, 72 h; procedure, shortened: as §1
# DU-145 [6] = assay: Antiproliferative activity against human DU145 cells after 72 hrs by CCK8 assay; format: functional, cell-based; settings: DU-145, 72 h; procedure, shortened: as §1
smiles,measurement,setting,value
CCN1C(=O)[C@]23CCC(C)(C)C[C@H]2[C@]12C(=O)C=C1[C@@]4(C)C=C(C#N)C(=O)C(C)(C)[C@@H]4CC[C@@]1(C)[C@]2(C)CC3,inhibition,DU-145 [1],Active
CCCCCCN1C(=O)[C@]23CCC(C)(C)C[C@H]2[C@]12C(=O)C=C1[C@@]4(C)C=C(C#N)C(=O)C(C)(C)[C@@H]4CC[C@@]1(C)[C@]2(C)CC3,inhibition,DU-145 [1],Active
CC1(C)CC[C@]2(C(=O)n3ccnc3)CC[C@]3(C)[C@H](C(=O)C=C4[C@@]5(C)C=C(C#N)C(=O)C(C)(C)[C@@H]5CC[C@]43C)[C@@H]2C1,IC50,[2],1500 nM
same,IC50,[3],420 nM
same,IC50,[4],2090 nM
same,IC50,[5],990 nM
same,IC50,DU-145 [6],690 nM
CC1(C)CC[C@]23CC[C@@]4(C)[C@]5(C)CC[C@H]6C(C)(C)C(=O)C(C#N)=C[C@]6(C)C5=CC(=O)[C@@]4([C@@H]2C1)N(C(C)(C)C)C3=O,IC50,[2],660 nM
same,IC50,[3],430 nM
same,IC50,[4],9600 nM
same,inhibition,DU-145 [1],Active
same,IC50,[5],1140 nM
same,IC50,DU-145 [6],960 nM
CC1(C)CC[C@]2(C(=O)NC3CCCCC3)CC[C@]3(C)[C@H](C(=O)C=C4[C@@]5(C)C=C(C#N)C(=O)C(C)(C)[C@@H]5CC[C@]43C)[C@@H]2C1,inhibition at 2 µM,"DU-145 [1]; DU-145, 72 h",53%
CN1C(=O)[C@]23CCC(C)(C)C[C@H]2[C@]12C(=O)C=C1[C@@]4(C)C=C(C#N)C(=O)C(C)(C)[C@@H]4CC[C@@]1(C)[C@]2(C)CC3,inhibition,DU-145 [1],Active
CCCCN1C(=O)[C@]23CCC(C)(C)C[C@H]2[C@]12C(=O)C=C1[C@@]4(C)C=C(C#N)C(=O)C(C)(C)[C@@H]4CC[C@@]1(C)[C@]2(C)CC3,inhibition,DU-145 [1],Active
CCCN1C(=O)[C@]23CCC(C)(C)C[C@H]2[C@]12C(=O)C=C1[C@@]4(C)C=C(C#N)C(=O)C(C)(C)[C@@H]4CC[C@@]1(C)[C@]2(C)CC3,inhibition,DU-145 [1],Active
CC1(C)CC[C@]23CC[C@@]4(C)[C@]5(C)CC[C@H]6C(C)(C)C(=O)C(C#N)=C[C@]6(C)C5=CC(=O)[C@@]4([C@@H]2C1)N(CCO)C3=O,inhibition,DU-145 [1],Active
CC1(C)CC[C@]23CC[C@@]4(C)[C@]5(C)CC[C@H]6C(C)(C)C(=O)C(C#N)=C[C@]6(C)C5=CC(=O)[C@@]4([C@@H]2C1)N(CCc1ccccc1)C3=O,inhibition,DU-145 [1],Active
